GRK2 inh: blocks RNA aptamer binding to human GRK2; bead flow cytometry, FAM-aptamer displacement from GRK2; inhibition of aptamer binding, % at 10 µM; 330,000 compounds, 0.59% hits; AID 488847; P25098;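 active means inhibition of aptamer binding above 40%, roughly 3 SD of noise, on plates passing a quality check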;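 further: median bead fluorescence of bound FAM aptamer so fluorescent compounds give negative values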
LMPTP block: LMPTP (human) inhibition; recombinant LMPTP-A, OMFP fluorogenic substrate, fluorescence intensity; P24666; inhibition, % at 20 µM; 360,000 compounds, 0.22% hits;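 active means compounds that cut the enzyme signal by at least half of the control window in the single-dose screen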
Target sequence (P24666 whole entry, looked up): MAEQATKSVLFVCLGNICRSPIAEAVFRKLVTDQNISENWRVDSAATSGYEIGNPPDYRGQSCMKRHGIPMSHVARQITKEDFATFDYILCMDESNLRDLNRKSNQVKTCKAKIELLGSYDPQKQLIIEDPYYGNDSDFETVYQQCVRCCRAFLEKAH
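Assay system: LMPTP-A enzyme. Input: 0.625 nM LMPTP-A final. Probe or stimulus: 400 µM OMFP. Compound dosing: single 20 µM dose. Schedule: 50 min dark incubation at room temperature. Detection: fluorescence intensity of OMFP turnover product. Read-out: percent inhibition versus substrate-only and uninhibited controls. Benchmarks: no-enzyme low control, uninhibited high control.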
DNMT1 block: inhibitors of human DNMT1 | 360,000 compounds, 0.83% hits | DNMT1 molecular beacon, Hinp1I cleavage, fluorescence | inhibition (reported as % activation of signal), % at 10 µM | AID 588458; in the data active means inhibition above about 50%
Scp-1 inhibitor: blocks human Scp-1 phosphatase activity. inhibition, % at 20 µM. Recombinant Scp1, phosphopeptide, malachite green phosphate absorbance. Q9GZU7. 340,000 compounds, 0.88% hits;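 active means inhibition above about 50% at 20 µM, limit read from the data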
Target sequence (Q9GZU7 76-261 limits assumed): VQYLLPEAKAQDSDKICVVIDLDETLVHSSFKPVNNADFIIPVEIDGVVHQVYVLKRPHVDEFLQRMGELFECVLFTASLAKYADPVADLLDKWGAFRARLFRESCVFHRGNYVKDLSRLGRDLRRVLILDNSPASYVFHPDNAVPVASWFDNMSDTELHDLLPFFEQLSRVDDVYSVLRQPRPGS
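Material: truncated SCP-1 phosphatase (76-261aa) / Buffer or medium: 50 mM Tris acetate pH 5.5, 0.005% Tween-20, 10 mM MgCl2 / Compound dosing: one concentration, 20 µM, with 1.0% DMSO / Incubation: 45 min room-temperature reaction, 5 min colour, 30 min stabiliser / Detection: colorimetric free-phosphate detection, absorbance 630 nm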
SUMO1 PPI mod: alters human SUMO1 binding to SIM partners. inhibition, % at 20 µM. 360,000 compounds, 0.33% hits. SUMO1 binding to a labelled peptide, TR-FRET, 1 h; in the data active means inhibition above about 37%
Target sequence (P63165 whole entry, looked up): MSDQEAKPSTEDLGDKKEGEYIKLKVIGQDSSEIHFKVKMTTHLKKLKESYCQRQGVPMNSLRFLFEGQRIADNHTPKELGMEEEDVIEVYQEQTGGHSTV
STEP block: STEP (human) phosphatase inhibition | P54829 | recombinant STEP, OMFP fluorogenic substrate, fluorescence | inhibition, % at 20 µM | 360,000 compounds, 0.25% hits | AID 588621;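 active means inhibition at 20 µM, scaled per plate between control wells, above about 37%, limit read from the data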
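Also added – OMFP at 25 µM · Test system – STEP tyrosine phosphatase · Technique – FITC-channel fluorescence of OMFP product · Schedule – 20 min at room temperature, dark · Evaluation – control-normalized % inhibition with plate pattern correction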
Beacon interf DR: counter-screen for DNMT1 inhibitors: spectral interference, dose response; IC50, µM; molecular beacon fluorescence; 200 tested, under 10 active; shares compounds with DNMT1 block; AID 602382; call rule not given here
DNMT1 inh conf: confirmation of human DNMT1 inhibitors; 2,300 compounds, 8% hits; AID 602385; DNMT1 molecular beacon HinP1I cleavage, fluorescence; shares compounds with DNMT1 block; inhibition, % at 10 µM;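 active means average inhibition of at least 30% in the single-concentration confirmation test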
DNMT1 interf: shows spectral interference in the DNMT1 beacon assay; shares compounds with DNMT1 block; DNMT1 molecular beacon spectral interference counterscreen, fluorescence 485/520; activation (fluorescence interference), % at 10 µM; 2,300 compounds, 1% hits; AID 602387;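 active means activation of at least 30% at 10 µM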;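 further: DNMT1 catalytic domain with a HinP1I cleavage step and a FAM/dabcyl DNA beacon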
Each line names hits and unclear results; the compound was inactive in the other large screens (follow-up assays come after a bar, where shown). Hits are enriched below; roughly 2.1% of the tested compounds scored in any of these assays.

CS(=O)(=O)N1CCC(Oc2ccccc2C(=O)N2CCC[C@H]2CO)CC1	none
COc1ccccc1/C=N\N=C(\N)c1ccccn1	none
CCOC(=O)c1c(C)nsc1NC(=O)C1(C)CCN1C(=O)CC (stereo not drawn)	none (no result: GRK2 inh, Scp-1 inhibitor)
O=c1[nH][nH]c2c1[C@H](CCc1cccc(Cl)c1)O[C@H](CCc1ccccc1)C2	none (no result: GRK2 inh, DNMT1 block, Scp-1 inhibitor, STEP block)
Cc1ccc(C)c(-c2cc(C(=O)Nc3cccnc3)c3ccccc3n2)c1	none
COc1cccc2c1OCC(C(=O)O)C2 (stereo not drawn)	DNMT1 block 53 | DNMT1 inh conf inactive | DNMT1 interf inactive
CC(=O)NC12CC3CC(C1)CC(C(=O)OCC(=O)c1cc(C)n(C)c1C)(C3)C2	DNMT1 block 51.1 | DNMT1 inh conf inactive | DNMT1 interf inactive
CCOc1cc(NC(=O)c2ccco2)c(OCC)cc1NC(=O)COc1ccccc1C	DNMT1 block 65 | DNMT1 inh conf inactive | DNMT1 interf inactive
Cc1nnc(SCc2ccc(F)cc2)n1NC/C=C/c1ccccc1	none
Cn1ccc2c(N3c4ccccc4CCc4ccccc43)cc3c(c21)C1CCC3O1 (stereo not drawn)	DNMT1 block 50.2 (no result: GRK2 inh, Scp-1 inhibitor) | DNMT1 inh conf inactive | DNMT1 interf inactive
O=C1[C@@H]2Cc3c([nH]c4ccccc34)C(c3cccc([N+](=O)[O-])c3)N2C(=O)CN1C1CCN(Cc2ccccc2)CC1 (stereo partly drawn)	none (no result: Scp-1 inhibitor)
CCc1nc2ccc(C(=O)N(C)Cc3ccco3)cn2c1N(C)Cc1ccc(OC)cc1	none (no result: GRK2 inh, Scp-1 inhibitor)
CC1(C)Cc2c(sc3[nH]c(=S)n(Cc4ccco4)c(=O)c23)CO1	none
O=C(O)C(c1ccccc1)N1C(=O)/C(=C\c2ccc(-c3ccc(Br)cc3)o2)SC1=S (stereo not drawn)	LMPTP block 65, DNMT1 block 93, SUMO1 PPI mod 91 (no result: GRK2 inh) | Beacon interf DR 47 | DNMT1 inh conf 93 | DNMT1 interf inactive
C=CCn1c(SCC(=O)NCc2ccco2)nnc1C1CCCCC1	none
CN(C1CCCCC1)S(=O)(=O)c1cc2c(cc1Cl)NC(=O)CO2	none
Cc1cc(SCC(=O)NC(=O)NCc2ccco2)nc2c(C)cccc12	DNMT1 block 52.8 | DNMT1 inh conf inactive | DNMT1 interf inactive
CC1CCCCN1S(=O)(=O)c1ccc(S(=O)(=O)N2CCN(c3ccc(F)cc3)CC2)cc1 (stereo not drawn)	DNMT1 block 52 | DNMT1 inh conf inactive | DNMT1 interf inactive
COC(=O)[C@@]1(C)CC[C@]2(C)CC[C@@]3(C)C(=CC(=O)C4[C@@]5(C)CC[C@H](O)C(C)(C)[C@@H]5CC[C@]43C)[C@H]2C1 (stereo partly drawn)	DNMT1 block 53 | DNMT1 inh conf inactive | DNMT1 interf inactive
CC(NC(=O)CN(c1ccc(F)cc1)S(C)(=O)=O)c1ccccc1 (stereo not drawn)	none
N=C1C(c2ccccc2)=C(O)CN1NC(=O)c1ccc(Cl)cc1	none
CCN1/C(=C\C=C2\C(=O)N(c3ccccc3)C(=S)N2C)Sc2ccccc21	DNMT1 block 55 (no result: GRK2 inh) | DNMT1 inh conf inactive | DNMT1 interf inactive
CSCCC(NC(=O)COc1ccccc1)C(=O)N(C)Cc1c(F)cccc1Cl (stereo not drawn)	DNMT1 block 83 (no result: GRK2 inh, Scp-1 inhibitor) | DNMT1 inh conf inactive | DNMT1 interf inactive
COc1ccc(Cl)cc1-c1cc(C(=O)NCc2cccc(C(F)(F)F)c2)[nH]n1	DNMT1 block 58 (no result: GRK2 inh, Scp-1 inhibitor) | DNMT1 inh conf inactive | DNMT1 interf inactive
O=C(O)c1ccc(-n2cccc2/C=C2/NC(=O)N(c3cccc(Cl)c3)C2=O)cc1	DNMT1 block 94, Scp-1 inhibitor 77, STEP block 43 (no result: GRK2 inh) | Beacon interf DR inactive | DNMT1 inh conf 84 | DNMT1 interf inactive
O=[N+]([O-])c1ccccc1S(=O)(=O)Nc1ccc(S(=O)(=O)Nc2nccs2)cc1	none
CSc1nsc(/C=C/Nc2ccc(C(=O)O)cc2)c1C#N	DNMT1 block 66 | DNMT1 inh conf inactive | DNMT1 interf inactive
CC(=O)Nc1ccc(NC(=O)C2CC(=O)N(c3ccccc3Cl)C2)cc1 (stereo not drawn)	none
CCCNc1nc(C)cc(-c2cc(C(=O)NC3CCCC3)on2)n1	none
CCN(c1ccccc1)S(=O)(=O)c1cccc(C(=O)OCC(=O)Nc2ccc(NC(C)=O)cc2)c1	none
